In ChEMBL document CHEMBL1138360, “Hypoxia-selective 3-alkyl 1,2,4-benzotriazine 1,4-dioxides: the influence of hydrogen bond donors on extravascular transport and antitumor activity” (J Med Chem, 2007):

Experiments:
[1] = system: HT-29; assay: Cytotoxicity against HT29 cells under hypoxic condition after 4 hrs; assay type: functional, cell-based; details: Homo sapiens, HT-29, 4 h
Procedure, shortened: (§1)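 HT29 or SiHa cells exposed to drug for 4 h in 96-well plates under anoxia (H2/Pd anaerobic chamber). IC50 determined.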

[2] = system: HT-29; assay: Ratio of IC50 for HT29 cells in aerobic condition to IC50 for HT29 cells in hypoxic condition after 4 hrs; assay type: functional, Homo sapiens
Procedure, shortened: (§2)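 Aerobic and anoxic (H2/Pd chamber) IC50s measured in the same experiment after 4 h exposure, HT29 or SiHa cells. Ratio computed as aerobic IC50/anoxic IC50.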

[3] = system: SiHa; assay: Cytotoxicity against SiHa cells under hypoxic condition after 4 hrs; assay type: functional, cell-based; details: Homo sapiens; procedure, shortened: as §1
[4] = system: SiHa; assay: Ratio of IC50 for SiHa cells in aerobic condition to IC50 for SiHa cells in hypoxic condition after 4 hrs; assay type: functional, Homo sapiens; procedure, shortened: as §2
[5] = system: HT-29; assay: Diffusion coefficient, D in aerobic HT29 multicellular layers; assay type: ADME, cell-based; details: human
Procedure, shortened: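 Drug flux measured through HT29 multicellular layers on Teflon support membranes under 95% O2 at 37 °C, 50 µM initial donor concentration. Donor and receiver levels fitted with a diffusion model. Layer thickness estimated from flux of internal standard urea.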

[6] = system: HT-29; assay: Drug penetration in anoxic HT29 cells assessed as penetration half distance; assay type: ADME, cell-based; details: human
[7] = system: HT-29; assay: Cell viability in anoxic HT29 cells assessed as drug level providing 10% surviving fraction by clonogenic assay; assay type: cell-based; details: human
[8] = Toxicity in ip dosed CD1 mouse; assay type: organism-based; details: in vivo
Procedure, shortened: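 Single i.p. doses given to homozygous nude CD-1 Foxn1nu mice, with the vehicle formulated per compound. Doses escalated in 1.33-fold increments. MTD was defined as the highest dose causing no mortality, no body weight loss >15% and no other severe morbidity in any of six mice.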

[9] = Cmax in CD1 mouse plasma at 562 umol/kg, ip; assay type: ADME, organism-based; design: dose 562 umol/kg, route intraperitoneal
Procedure, shortened: (§3)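 Single i.p. dose to homozygous nude CD-1 Foxn1nu mice, at 75 or 100% of MTD (MTD set by 1.33-fold dose steps; highest dose without death, >15% weight loss or severe morbidity in any of six mice). Total drug measured in plasma by HPLC. AUC, Cmax and terminal t½ derived noncompartmentally. Measured levels taken as free drug.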

[10] = Terminal half life in CD1 mouse plasma at 562 umol/kg, ip; assay type: ADME, organism-based; procedure, shortened: as §3
[11] = AUC (0 to infinity) in CD1 mouse plasma at 562 umol/kg, ip; assay type: ADME, organism-based; design: dose 562 umol/kg, time infinity, route intraperitoneal; procedure, shortened: as §3
[12] = system: HT-29; assay: Antitumor activity against HT29 tumor inoculated in CD1 nude mouse at 562 umol/kg, ip relative to control; assay type: functional, Homo sapiens
[13] = system: HT-29; assay: Antitumor activity against HT29 tumor inoculated in CD1 nude mouse at 562 umol/kg, ip administered 5 mins after gamma irradiation by excision assay relative to radiation alone; assay type: functional, Homo sapiens
Procedure, shortened: (§4)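 HT29 xenografts in nude CD-1 mice received 20 Gy γ radiation, then a single i.p. drug dose 5 min later, at 100% or 75% of MTD. Tumors excised 18 h afterwards, dissociated to single cells and plated for clonogens/g tumor. Hypoxic cell kill = log(clonogens/g, radiation only) − log(clonogens/g, radiation + drug).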

[14] = Cmax in CD1 mouse plasma at 421 umol/kg, ip; assay type: ADME, organism-based; design: dose 421 umol/kg, route intraperitoneal; procedure, shortened: as §3
[15] = Terminal half life in CD1 mouse plasma at 421 umol/kg, ip; assay type: ADME, organism-based; procedure, shortened: as §3
[16] = AUC (0 to infinity) in CD1 mouse plasma at 421 umol/kg, ip; assay type: ADME, organism-based; design: dose 421 umol/kg, time infinity, route intraperitoneal; procedure, shortened: as §3
[17] = system: HT-29; assay: Antitumor activity against HT29 tumor inoculated in CD1 nude mouse at 421 umol/kg, ip relative to control; assay type: functional, Homo sapiens
[18] = system: HT-29; assay: Antitumor activity against HT29 tumor inoculated in CD1 nude mouse at 421 umol/kg, ip administered 5 mins after gamma irradiation by excision assay relative to radiation alone; assay type: functional, Homo sapiens; procedure, shortened: as §4

Structure (SMILES) | IC50 [1] [µM] | Ratio IC50 [2] | IC50 [3] [µM] | Ratio IC50 [4] | D [5] | Penetration half distance [6] [µm] | Activity [7] [µM·h] | MTD [8] [µmol/kg] | Cmax [9] [µM] | half-life [10] [min] | AUC(0-inf) [11] [µM·h] | Activity [12] [%] | Activity [13] [%] | Cmax [14] [µM] | half-life [15] [min] | AUC(0-inf) [16] [µM·h] | Activity [17] [%] | Activity [18] [%]
CCc1n[n+]([O-])c2ccccc2[n+]1[O-] | 6.8 | 54 | 5.9 | 84 | 26.12 10^-7cm2/sec | 63 | 19.7 | 562 | 271 | 11.2 | 146 | 0.11 | 0.89 | – | – | – | – | –
[O-][n+]1nc(CCCO)[n+]([O-])c2ccccc21 | 3.7 | 110 | 3.1 | 85 | 4.94 10^-7cm2/sec | 34 | 30.2 | – | – | – | – | – | – | – | – | – | – | –
[O-][n+]1nc(CCCN2CCCCC2)[n+]([O-])c2ccccc21 | 1 | 36 | 0.6 | 55 | 6.5 10^-7cm2/sec | 34 | 1.5 | – | – | – | – | – | – | – | – | – | – | –
COCCc1n[n+]([O-])c2ccc(C)cc2[n+]1[O-] | 6.6 | 63 | 1.9 | 150 | 17.34 10^-7cm2/sec | 34 | 57.9 | – | – | – | – | – | – | – | – | – | – | –
CCc1n[n+]([O-])c2cc(OCCOC)ccc2[n+]1[O-] | 4.7 | 69 | 1.8 | 116 | – | 34 | 40.7 | – | – | – | – | – | – | – | – | – | – | –
CN(C)CCCc1n[n+]([O-])c2ccccc2[n+]1[O-] | 0.39 | 71 | 0.2 | 58 | – | 34 | 2.1 | – | – | – | – | – | – | – | – | – | – | –
CCc1n[n+]([O-])c2ccc(OCCN(C)C)cc2[n+]1[O-] | 1.3 | 307 | 0.8 | 374 | – | 34 | 5.1 | 562 | – | – | – | – | – | 55.5 | 32.2 | 55.7 | 0.23 | 0.88
CCc1n[n+]([O-])c2cc(OCCCO)ccc2[n+]1[O-] | 6.9 | 146 | 2.7 | 161 | – | 34 | 31.6 | – | – | – | – | – | – | – | – | – | – | –
Cc1ccc2c(c1)[n+]([O-])c(CCO)n[n+]2[O-] | 4.3 | 82 | 1.2 | 208 | – | 34 | 22.2 | – | – | – | – | – | – | – | – | – | – | –
CCc1n[n+]([O-])c2ccc(C)cc2[n+]1[O-] | 11.4 | 63 | 3.6 | 214 | – | 34 | 52.4 | – | – | – | – | – | – | – | – | – | – | –
CCc1n[n+]([O-])c2cc(OCCN(C)C)ccc2[n+]1[O-] | 0.7 | 105 | 0.5 | 128 | – | 34 | 1.8 | – | – | – | – | – | – | – | – | – | – | –
Cc1n[n+]([O-])c2ccccc2[n+]1[O-] | 4.1 | 67 | 3 | 57 | 19.15 10^-7cm2/sec | 34 | 25.3 | – | – | – | – | – | – | – | – | – | – | –
[O-][n+]1nc(CCCN2CCOCC2)[n+]([O-])c2ccccc21 | 2.2 | 91 | 1 | 132 | 7.47 10^-7cm2/sec | 34 | 3.2 | – | – | – | – | – | – | – | – | – | – | –
CCc1n[n+]([O-])c2ccc(OC)cc2[n+]1[O-] | 16.8 | 73 | 6.8 | 175 | – | 34 | 69.9 | 750 | 71.5 | – | 138 | – | 0.76 | – | – | – | – | –
COCCc1n[n+]([O-])c2ccccc2[n+]1[O-] | 3.5 | 49 | 1.6 | 61 | 20.89 10^-7cm2/sec | 34 | 21.3 | 421 | – | – | – | – | – | 176 | 18 | 113 | 0.3 | 0.8
CCc1n[n+]([O-])c2ccc(OCCOC)cc2[n+]1[O-] | 17.9 | 120 | 14.2 | 70 | – | 34 | 213.2 | – | – | – | – | – | – | – | – | – | – | –
[O-][n+]1nc(CCO)[n+]([O-])c2ccccc21 | 3.7 | 153 | 1.7 | 526 | 4.41 10^-7cm2/sec | 34 | 18.1 | – | – | – | – | – | – | – | – | – | – | –
[O-][n+]1nc(CCN2CCOCC2)[n+]([O-])c2ccccc21 | 3.8 | 107 | 2.2 | 225 | – | 34 | 10 | – | – | – | – | – | – | – | – | – | – | –
COCCCc1n[n+]([O-])c2ccccc2[n+]1[O-] | 6.9 | 86 | 2.4 | 272 | 21.3 10^-7cm2/sec | 34 | 26.7 | – | – | – | – | – | – | – | – | – | – | –
